An excerpt weighted towards active compounds, which were near 4.6% of everything screened.
Mdm2 ligase inh: Mdm2 E3 ligase (human) inhibition. cell-based MDM2 ubiquitination luciferase reporter, 2 h; 0 = plate control, 100 = twice control, blank-subtracted. signal enhancement, % at 5 µM. 210,000 compounds, 0.11% hits. AID 1230;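 active = signal enhancement of 30% or more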;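 note: luminescence tracks abundance of the self-degrading MDM2-luciferase fusion protein; higher signal means inhibition of MDM2 E3 ligase activity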
Target sequence (Q00987 whole entry, looked up, the tested form may be a part): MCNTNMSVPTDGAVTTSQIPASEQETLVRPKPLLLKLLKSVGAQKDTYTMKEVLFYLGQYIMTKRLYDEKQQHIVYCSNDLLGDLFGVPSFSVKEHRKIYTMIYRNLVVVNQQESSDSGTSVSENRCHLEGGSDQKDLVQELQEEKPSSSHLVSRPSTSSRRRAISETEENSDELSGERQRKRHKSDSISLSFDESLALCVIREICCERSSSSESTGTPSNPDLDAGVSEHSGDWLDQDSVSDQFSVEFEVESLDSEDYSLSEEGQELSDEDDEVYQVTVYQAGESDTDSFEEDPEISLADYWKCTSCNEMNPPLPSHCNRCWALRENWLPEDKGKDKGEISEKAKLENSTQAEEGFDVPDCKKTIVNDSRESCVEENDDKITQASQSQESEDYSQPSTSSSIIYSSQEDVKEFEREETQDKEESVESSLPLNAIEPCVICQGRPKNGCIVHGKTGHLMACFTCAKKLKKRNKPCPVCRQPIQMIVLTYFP
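Material: Stable MDM2–luciferase fusion reporter cells | Amount: 2000 cells seeded into each well | Dosing: One concentration, 5 µM, with 0.2% DMSO | Incubation: 4 h cell settling then 2 h compound exposure, 37 °C | Measured by: Luciferase luminescence | Read-out basis: % enhancement relative to plate controls after blank subtraction | Benchmarks: Control and blank well means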
NF-kB expr up: NF-kB expression increase, human neuronal cells; fold change at 12.5 µM; 190,000 compounds, 1.6% hits; NF-kB reporter expression; stronger effect = higher value; in the data active = fold change above about 3.3
APP 5'UTR act: APP 5'UTR luciferase reporter activation | SH-SY5Y APP 5'UTR luciferase reporter, luminescence; zero percent = DMSO vehicle wells | activation, % at 2 µM | 190,000 compounds, 1% hits;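 active = activation above a set limit, based on mean plus 3 SD of controls, cut at about 140% in these data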
STAT1 act: activators of IFN-gamma induced STAT1 signaling; NIH 3T3 STAT1-luciferase reporter, luminescence; 100% = IFN-gamma alone, no compound; activation (% of control), % at 5.5 µM; 200,000 compounds, 2.6% hits; AID 932;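 active = activation above the screen-wide mean activation plus 3 SD, cut at about 130% in these data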
Wee1 stabilizer: blocks degradation of human Wee1 kinase. P30291. HeLa Luc-Wee1K328M stability, luciferase luminescence; 100% = proteasome inhibitor MG132 effect. reporter increase, % at 5 µM. 220,000 compounds, 1.2% hits;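 active = activation above the mean of all tested compounds plus 3 SD, set per screening run, cut at about 8.8% in these data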;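 note: cells exposed to compound for 20 h before luminescence read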
p97 inhibitor: blocks human p97 ATPase activity | P55072 | recombinant p97 ATPase, Kinase-Glo ATP luminescence, 3 h | inhibition, % at 8 µM | 220,000 compounds, 0.42% hits; in the data active = inhibition above about 15%
Hits are given with their value; – = inactive; · = no result given.

SMILES	Mdm2 ligase inh	NF-kB expr up	APP 5'UTR act	STAT1 act	Wee1 stabilizer	p97 inhibitor
CCc1cc[n+](-c2nc3ccccc3nc2C(=C=[N-])C#N)cc1	–	4.99	–	–	–	–
COc1cc2cccc(OC)c(=O)c2c(O)c1OC	–	–	–	–	–	–
O=[N+]([O-])c1cc(Cl)ccc1Sc1cccc2cccnc12	–	–	–	–	–	–
Nc1nc(-c2ccc(C(=O)O)cc2)cs1	–	–	–	–	–	–
Nn1c(SCC(=O)NC(=O)Nc2ccc3c(c2)OCCO3)nnc1C1CC1	–	–	–	–	–	–
CCOc1ccc(NC(=O)c2ccccc2O)cc1	–	6.3	–	–	–	–
O=C(NC1CCCC1)c1n[nH]c2ccccc12	–	–	–	138	–	–
O=Cc1ccc(-c2cccc([N+](=O)[O-])c2)o1	–	·	·	·	10	–
Cc1ccc(CS(=O)(=O)c2ccccc2-c2nnc(-c3ccc(Cl)cc3)o2)cc1	–	–	–	–	–	–
O=C(O)c1ccc2c3c(cccc13)C(=O)N(c1ccccc1)C2=O	–	–	–	–	–	–
CC(=C/c1ccc(C(C)C)cc1)/C=N/NC(=O)Cn1nc(C)cc1C	–	–	–	–	–	–
COc1ccc(C(=O)O/N=C2\CCCc3nonc32)cc1	–	–	–	–	–	–
O=C1/C(=C/c2ccc(F)cc2)SC(=S)N1Nc1ncc(C(F)(F)F)cc1Cl	–	–	–	–	–	19.0
CCN(CC)S(=O)(=O)c1cc(NC(=O)c2ccc(Br)s2)ccc1C	–	–	–	138	–	–
CCc1cccc2c(C(=O)COC(=O)c3c(C)noc3C)c[nH]c12	–	–	–	–	–	–
CCOc1ccc(NC(=O)Cc2ccccc2)cc1	–	–	–	135	–	–
Cc1cc(C)c(NC(=O)c2ccoc2C)c(C)c1	–	–	–	–	–	–
Clc1ccc2[nH]c(-c3ccccc3)cc2c1	–	3.9	–	138	–	–
Cc1ccc2nc(-c3sc4nc(C)ccc4c3N)[nH]c2c1	–	5.92	–	–	–	–
Fc1c(F)c(F)c(N/N=C/c2c[nH]c3ccccc23)c(F)c1F	–	12.6	–	–	–	–
CC(CCc1ccccc1)NC(=O)COC(=O)c1cccc2ccccc12 (stereo not drawn)	–	–	–	–	–	–
COc1cccc(-c2ncc3ccccn23)c1	–	–	–	134.8	–	–
O=C1OC(COc2ccc(Br)cc2)CN1c1ccccc1 (stereo not drawn)	–	·	·	·	–	–
O=C(O)C1CCCCC1C(=O)Nc1cccc2ccccc12 (stereo not drawn)	–	–	–	143	–	–
CCOC(=O)C1(CCOc2ccccc2)CCN(Cc2ccc(-n3cccn3)cc2)CC1	–	3.9	–	–	–	–
SMILES	Mdm2 ligase inh	NF-kB expr up	APP 5'UTR act	STAT1 act	Wee1 stabilizer	p97 inhibitor
Fc1ccc(N2CN(Cc3cccnc3)CNC2=S)cc1	–	·	·	·	–	–
COc1ccccc1-c1cc(SC)c(C#N)c(=O)o1	35.9	–	–	132.9	–	–
C=C1C(=O)O[C@@H]2C[C@@H](C)[C@@H]3C=CC(=O)[C@@]3(C)[C@@H](OC(C)=O)[C@H]12	35	·	·	·	·	·
Cc1ccc(N2CN=C3SCC(=O)N3C2)cc1C	–	–	–	–	–	–
COC(=O)c1ccc(NC(=S)NCCCn2ccnc2)cc1	–	–	–	–	–	–
Cc1ccc(-c2nc(-c3ccccc3)no2)cc1	–	10	–	148	–	–
Cc1ccc(NS(=O)(=O)c2cc(NC(=O)c3ccc4c(c3)NC(=O)CS4)ccc2Cl)c(C)c1	–	–	–	–	–	–
O=C(NCC(=O)N1CCN(S(=O)(=O)/C=C/c2ccccc2)CC1)c1ccc(Cl)cc1	·	·	·	·	–	–
Cc1ccc(NC(=O)N2CCCc3ccccc32)cc1	–	–	–	–	–	–
Nc1cc2c(cc1C(=O)c1cccc(Br)c1)OCCO2	–	–	–	–	–	–
Cn1c(=O)cc(OCCCC(=O)NCc2ccccn2)c2ccccc21	–	–	–	–	–	–
COc1ccc2c(C)cc(SCC(=O)N(C)C3CCS(=O)(=O)C3)nc2c1 (stereo not drawn)	–	–	–	–	–	–
C/C(=N\NC(=O)CNC(=O)C(c1ccccc1)c1ccccc1)c1ccccc1	–	–	–	–	–	–
Cc1[nH]c2ccccc2c1C1(O)C(=O)N(Cc2ccc3c(c2)OCO3)c2ccccc21 (stereo not drawn)	–	3.3	–	–	–	–
COc1ccc(-c2cn3ccccc3n2)cc1	–	·	·	·	–	–
O=C(NCCc1ccc(F)cc1)c1ccc([N+](=O)[O-])cc1	–	–	–	137	–	–
CC(=O)Nc1ccc(N/C=C/C(=O)c2ccco2)cc1	–	–	–	141	–	–
Cc1csc(NC(=O)c2cc3c(s2)-c2ccccc2OC3)n1	–	–	–	139	–	–
Cc1ccc(-c2nc(-c3ccccc3)no2)c(Cl)c1	–	–	166	–	–	–
Cc1ccc2nc3ccc(N4CCCCCCC4)nn3c(=O)c2c1	–	–	–	144	–	–
O=c1[nH]c(/C=C/c2ccccc2OC(F)F)nc2c1cnn2-c1ccccc1	–	–	–	–	–	–
COCCOC(=O)c1[nH]c2c(c1C)C(=O)CC(c1ccccc1)C2 (stereo not drawn)	–	3.8	–	–	–	–
CCOc1ccc(OCc2cccc(C(=O)O)c2)cc1	–	12.2	·	·	·	·
Fc1cccc(F)c1/C=N/NC(=S)Nc1cccnc1	–	–	–	–	–	–
O=C(COc1ccccc1)Nc1nccs1	–	–	–	–	9.6	–
SMILES	Mdm2 ligase inh	NF-kB expr up	APP 5'UTR act	STAT1 act	Wee1 stabilizer	p97 inhibitor
COc1ccc(C(=O)C[n+]2cn(C(F)F)c3ccccc32)c(F)c1	–	–	–	130	–	–
N#CC1=C(N)NC(SCC(=O)c2ccc(Cl)cc2)=C(C#N)C12CCCC2	–	–	–	–	–	–
Cn1cccc1C(=O)OCC(=O)Nc1ccc2c(c1)OCO2	–	–	–	–	–	–
O=Cc1ccc(O)c(O)c1	·	–	–	–	–	–
CCOC(=O)c1nnn(-c2nonc2N)c1-c1ccc(C)cc1	–	–	–	–	–	–
CCc1ccc(OCc2nc(-c3ccccn3)no2)c(Br)c1	–	–	181.0	–	–	–
O=C(O)c1ccc2nc(-c3ccccc3)sc2c1	–	9.09	–	–	–	–
Fc1ccccc1NC(=S)N/N=C/c1ccccc1Br	·	–	–	–	11	–

Source: PubChem BioAssay
